Screening results deposited in PubChem by Johns Hopkins Ion Channel Center.
RGS4 pot: potentiators or activators of RGS4 | HEK293 M3R/inducible RGS4, carbachol calcium flux Fluo4; active compounds read low | B-score at 10 µM | 310,000 compounds, 0.92% hits | AID 463111;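 active means B-score of the integrated calcium signal more than 4 SD below the library mean, with starting fluorescence not abnormally high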;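 further: negative B-score means reduced calcium response which marks RGS4 activation or potentiation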
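Test system: HEK293 cells with stable M3R and inducible RGS4; also added: carbachol at ECmax as muscarinic agonist stimulus; schedule: dye loading 30 min 37 °C, buffer rest 30 min RT; technique: kinetic calcium fluorescence imaging with Fluo4-AM dye, 2 µM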
MrgX1 agonist: activates human MrgX1 receptor signaling | MrgX1-HEK293 cells, Fluo-4 calcium fluorescence, agonist mode; active compounds read high | B-score at 10 µM | 310,000 compounds, 0.44% hits;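 active means calcium response B-score plate-corrected fluorescence ratio at least 3 library SD, with starting fluorescence B-score inside 5 SD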
Target sequence (Q96LB2 whole entry, looked up): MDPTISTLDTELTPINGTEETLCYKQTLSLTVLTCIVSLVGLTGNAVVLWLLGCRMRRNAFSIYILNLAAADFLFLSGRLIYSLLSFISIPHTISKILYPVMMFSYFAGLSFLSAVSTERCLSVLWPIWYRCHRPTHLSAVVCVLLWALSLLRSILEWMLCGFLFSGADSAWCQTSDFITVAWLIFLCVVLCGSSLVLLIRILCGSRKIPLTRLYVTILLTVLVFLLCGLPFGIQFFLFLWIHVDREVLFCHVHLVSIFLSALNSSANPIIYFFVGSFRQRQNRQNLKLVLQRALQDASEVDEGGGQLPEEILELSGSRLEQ
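Assay system: stable human MrgX1 HEK293 cell line. Quantity: 15,000 cells per well. Schedule: cells plated overnight, dye loaded 0.5 h 37 °C, 0.5 h room temperature. Detection: Fluo-4 NW calcium-flux fluorescence, kinetic read. Read-out basis: peak-minus-minimum fluorescence over baseline, converted to B scores. Control set: positive and negative control wells on each plate.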
MrgX1 PAM: human MrgX1 positive allosteric modulation, primary screen; Q96LB2; MrgX1-HEK293, Fluo-4 calcium flux, FDSS; active compounds read high; B-score at 10 µM; 310,000 compounds, 0.63% hits;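 active means plate-corrected calcium response at least 3 library SD above typical, normal starting fluorescence, not activating the receptor alone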;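 further: compound read alongside a low EC10 to EC30 dose of BAM8-22 agonist; peak minus trough fluorescence over baseline measured at the second addition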
MrgX1 antagonist: antagonists of human MrgX1 receptor | AID 588676 | MRGX1-HEK293 calcium flux, Fluo-4, BAM8-22 antagonism; active compounds read low | 310,000 compounds, 1.3% hits | B-score at 10 µM;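 active means calcium-response B-score plate-corrected more than 3 library SD below zero, starting fluorescence within 5 deviations, no agonist response on first addition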;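 further: peak minus trough fluorescence over baseline after final BAM8-22 challenge near maximal dose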
RGS4 inh: inhibitors of human RGS4; P49798; HEK293 M3R/RGS4 inducible, Fluo-4 calcium flux; active compounds read high; triggered by carbachol at its EC20; B-score at 10 µM; 310,000 compounds, 0.45% hits; AID 463165;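 active means B-score, a plate-corrected calcium signal, over three deviations above library mean, with baseline fluorescence within five deviations of library mean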;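 further: RGS4 expression induced by doxycycline in cells with stable M3 receptor; B-score is computed from the integrated fluorescence ratio over baseline after carbachol; higher B-score means a larger calcium signal and so more RGS4 inhibition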
Target sequence (P49798 whole entry, looked up): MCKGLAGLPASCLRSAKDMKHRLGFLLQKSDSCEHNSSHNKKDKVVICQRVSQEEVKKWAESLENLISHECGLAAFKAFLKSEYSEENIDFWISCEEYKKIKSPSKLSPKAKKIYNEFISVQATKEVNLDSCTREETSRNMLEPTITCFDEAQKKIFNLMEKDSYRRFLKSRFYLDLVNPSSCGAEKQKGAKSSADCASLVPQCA
MrgX1 ag confirm: human MrgX1 agonism, re-confirmation screen. shares compounds with MrgX1 agonist. MrgX1-HEK293, Fluo-4 calcium fluorescence, FDSS. activation, % at 10 µM. 600 compounds, 78% hits. AID 602412;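 active means calcium signal rise, corrected for plate position, at least 3 library SD high, with starting brightness within 5 such deviations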
HEK293 Ca flux: counter-screen for MrgX1 antagonists: effect in parental HEK293 cells; shares compounds with MrgX1 antagonist; Fluo-4 calcium fluorescence, FDSS; fluorescence ratio F(max-min)/F0 at 10 µM; 4,000 compounds, 2% hits; AID 624111;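 active means duplicate-averaged calcium fluorescence ratio at least three times the standard deviation of buffer wells, a nonspecific response in parental cells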
HEK293 Ca counter: activity in parental HEK293 cells without MrgX1 | shares compounds with MrgX1 antagonist | parental HEK293 calcium flux, Fluo-4 fluorescence ratio; active compounds read high | fluorescence ratio F(max-min)/F0 at 10 µM | 4,000 compounds, 0.4% hits | AID 624114;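 active means calcium fluorescence ratio, averaged over duplicates, at least 3 SD of the buffer-well ratio, meaning a nonspecific response in receptor-free cells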;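 further: untransfected parental HEK293 lacking MrgX1 used as counterscreen for MrgX1 allosteric activators; fluorescence change taken during the second addition on a kinetic imager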
HEK293 Ca cntr2: MrgX1 activator counter-screen hit in parental HEK293 cells; fluorescence ratio F(max-min)/F0 at 10 µM; 4,000 compounds, 8.7% hits; Fluo-4 calcium fluorescence (FDSS); active compounds read high; AID 624115; shares compounds with MrgX1 antagonist;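 active means calcium fluorescence ratio at least three times the spread of buffer wells, meaning a non-specific response in parental cells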
The depositor's hits bear a star; i = inactive; nt = not tested or not shown. In the library only some 3.5% were active in any assay of this set; here they are far more common.

SMILES	RGS4 pot	MrgX1 agonist	MrgX1 PAM	MrgX1 antagonist	RGS4 inh	MrgX1 ag confirm	HEK293 Ca flux	HEK293 Ca counter	HEK293 Ca cntr2
COc1cccc(NC(=O)C2C3C=CC(C3)C2C(=O)O)c1 (stereo unspecified)	i	i	i	i	i	nt	nt	nt	nt
O=C(O)C1C(C(=O)Nc2ccc(Cl)cc2)C2C=CC1C21CC1 (stereo unspecified)	i	32.1*	i	i	i	i	i	i	i
N/C(=N\N=C/c1ccc(F)cc1)N/N=C\c1ccc(F)cc1	i	65.8*	i	i	i	499.5%*	i	i	75.5*
Cc1ccc(NC(=O)C(=O)NCC2CCCN2S(=O)(=O)c2cccs2)cc1 (stereo unspecified)	i	i	i	i	i	nt	nt	nt	nt
CC(C)n1nnc2c(=O)oc3ccccc3c21	i	i	i	i	i	nt	nt	nt	nt
Nc1c2c(nc3ccc(Br)cc13)N(c1ccccc1)CC2	nt	i	i	i	nt	nt	nt	nt	nt
CCOC(=O)c1c(NC(=O)c2nn(CC)cc2Br)sc(C)c1C	i	i	i	i	i	nt	nt	nt	nt
N=C(N)SCc1nc2ccccc2c(=O)n1-c1ccccc1Cl	i	27.2*	i	i	i	202.6%*	i	i	i
CCOC(=O)c1c(-c2ccccc2)nc2cc(C)ccn12	i	i	i	i	i	nt	nt	nt	nt
Cc1ccc(-c2n[nH]c(=O)c3ccccc23)cc1S(=O)(=O)Nc1ccccc1	i	29.8*	i	i	i	205.6%*	i	i	45.1*
Cc1nnc(NC(=O)c2sc3nc(-c4cccs4)cc(C(F)(F)F)c3c2N)s1	i	31.3*	i	i	i	298.6%*	0.299*	i	62.7*
CCOc1ccccc1/C=C/c1onc(C)c1S(=O)(=O)N1CCC(C(=O)N2CCCCCC2)CC1	i	i	i	i	i	nt	nt	nt	nt
CCCc1nc2ccccc2c(=O)n1/N=C/c1c(C)[nH]n(-c2ccc(C)cc2)c1=O	i	78.3*	i	i	i	319.9%*	i	i	91.1*
O=C(NCC1CCCN1S(=O)(=O)c1cccs1)C(=O)Nc1ccccc1 (stereo unspecified)	i	i	i	i	i	nt	nt	nt	nt
CCCn1c(=O)c(C(=O)NNC(=O)c2ccccc2Cl)c(O)c2ccccc21	i	97.4*	i	i	i	307.7%*	i	i	63.7*
CC(C)c1ccc(S(=O)(=O)/N=C2\C=C(NS(=O)(=O)c3ccccc3)C(=O)c3ccccc32)cc1	-11.1*	29.7*	i	i	i	i	i	i	i
Cc1cc(C)n(C(=O)/C(C#N)=C/N(C)C)n1	i	i	i	i	i	nt	nt	nt	nt
CCc1ccc(-c2csc(NC(=O)COC(=O)CCc3nc4ccccc4s3)n2)cc1	i	i	i	i	i	nt	nt	nt	nt
CCCn1c(N2CCN(C(=O)Nc3ccccc3)CC2)nc2ccccc21	i	i	i	i	i	nt	nt	nt	nt
CCc1[nH]nc2c1C(c1ccc(Br)s1)C(C#N)=C(N)O2 (stereo unspecified)	nt	48.4*	i	i	nt	146.3%*	i	i	i
CN(C(=O)COC(=O)c1nc(Cl)ccc1Cl)c1ccccc1	i	i	i	i	i	nt	nt	nt	nt
Cc1ccc(S(=O)(=O)N2CCCC(C(=O)NCCc3ccc(S(N)(=O)=O)cc3)C2)cc1 (stereo unspecified)	i	i	i	i	i	nt	nt	nt	nt
O=C(CN(c1ccc(F)cc1)S(=O)(=O)c1ccc2c(c1)OCCO2)Nc1cccnc1	i	39.5*	i	i	i	i	i	i	i
Cc1ccc(-c2nn(-c3ccccc3)cc2CNCc2ccccc2)cc1	i	i	i	i	i	nt	nt	nt	nt
CCC(C)NC(=O)CCSc1ccc(C)cc1 (stereo unspecified)	i	i	i	i	i	nt	nt	nt	nt
SMILES	RGS4 pot	MrgX1 agonist	MrgX1 PAM	MrgX1 antagonist	RGS4 inh	MrgX1 ag confirm	HEK293 Ca flux	HEK293 Ca counter	HEK293 Ca cntr2
Cc1ccc(-c2[nH]c(-c3ccccc3)nc2SCC(=O)NCC2CCCO2)cc1 (stereo unspecified)	i	34.2*	i	i	i	238.8%*	i	i	49.4*
Cc1cccc(Cn2cccc2/C=C2/C(=N)N3C=CSC3=NC2=O)c1	i	i	i	i	i	nt	nt	nt	nt
O=C(COC(=O)c1nc(Cl)ccc1Cl)Nc1ccc2c(c1)OCO2	i	27.8*	i	i	i	i	i	i	i
Cc1ccc(CC(=O)Nc2ccccc2N2CCOCC2)cc1C	nt	35.4*	i	i	nt	94.4%*	i	i	i
Cc1ccc(NS(=O)(=O)c2ccc(C(=O)N3CC(C)OC(C)C3)cc2)cc1 (stereo unspecified)	i	28.9*	i	i	i	151.4%*	i	i	i
COc1cc(OC)cc(N2CCN(S(=O)(=O)c3ccc(-n4cnnn4)cc3)CC2)c1	i	i	i	i	i	nt	nt	nt	nt
COc1cc(C#N)ccc1OCC(=O)N1CCc2ccccc2C1	i	50.2*	i	i	i	i	i	i	i
O=c1[nH][nH]c(-c2ccccc2)c1C=Nc1ccc(OC(F)(F)F)cc1	i	33.3*	i	i	i	183.9%*	i	i	i
COc1ccccc1C(=O)NNC(=S)NC(=O)c1cc(OC)c(OC)c(OC)c1	i	101*	i	i	i	453.3%*	i	i	93.4*
CCOC(=O)CSc1nc2cc3c(cc2cc1C#N)OCO3	nt	i	i	i	nt	nt	nt	nt	nt
COc1ccc(Cc2nnc(NC(=O)c3ccccc3Cl)s2)cc1OC	i	i	i	i	i	nt	nt	nt	nt
O=C(CCc1ccccc1)NNC(=S)NC(=O)c1ccc(Cl)cc1	i	141*	i	i	i	695.6%*	i	i	126*
CCOC(=O)CN1N=C(c2ccc(Cl)cc2)CCC1=O	i	i	i	i	i	nt	nt	nt	nt
Nc1c(C(=O)c2ccc(Cl)cc2)sc2nsc(SCCN3CCOCC3)c12	i	39.3*	i	i	i	i	0.478*	i	104*
